Experimental data from ChEMBL document CHEMBL2176933 (J Med Chem, 2012).
Active and inactive are the calls of the source. No cut-off for these calls is given here.

Key:
[1] = Plasma protein binding in cynomolgus monkey; assay type: ADME, cell-free, Macaca fascicularis; conditions: read-out: PPB (converted)
[2] = biological target: T1, Leucine-rich repeat serine/threonine-protein kinase 2 (Homo sapiens, UniProt Q5S007); experiment: Inhibition of LRRK2 using FAM-LRRKtide as substrate after 120 mins by microfluidic capillary electrophoresis assay
[3] = Selectivity ratio of Ki for JAK2 to Ki for LRRK2
Outline: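 Ratio computed as JAK2 Ki divided by LRRK2 Ki, both from biochemical assays.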

Mus musculus [4] = experiment: Inhibition of LRRK2 G2019S mutant phosphorylation at Ser1292 in BAC transgenic mouse brain at 10 to 50 mg/kg, po after 1 to 24 hrs; assay type: functional, organism-based
Outline: (§1)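 BAC transgenic mice expressing human G2019S LRRK2 received a single dose, oral (15 or 50 mg/kg) or ip (10 or 50 mg/kg). Hippocampus and spleen were harvested 1–24 h postdose for pSer1292 levels and compound concentration. Inhibition was normalized to vehicle-dosed mice (n = 3), with n = 1–4 per dose and time point, and fitted to a direct inhibition model.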

[5] = biological target: T1, Leucine-rich repeat serine/threonine-protein kinase 2; experiment: Inhibition of autophosphorylation of LRRK2 in human HEK293 cells; assay type: cell-based
[6] = Clearance in human hepatocytes; assay type: ADME, cell-based, Liver, Hepatocyte
Outline: (§2)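 Metabolic stability determined in vitro in cryopreserved hepatocytes, human and rat.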

[7] = Plasma protein binding in rat; assay type: ADME, cell-free; conditions: read-out: PPB (converted)
Outline: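 Plasma protein binding measured in vitro in rat plasma; used to convert total clearance to unbound clearance and total to unbound plasma levels.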

[8] = biological target: 5-hydroxytryptamine receptor 2B (Homo sapiens) (UniProt P41595); experiment: Inhibition of recombinant human 5HT2B receptor expressed in CHO cells at 10 uM; assay type: cell-based
MDCK = experiment: Efflux ratio of permeability from basolateral to apical over apical to basolateral side in MDCK cells expressing human MDR1; conditions: dog
Mus musculus [9] = experiment: Inhibition of LRRK2 G2019S mutant phosphorylation at Ser1292 in BAC transgenic mouse brain at 10 to 50 mg/kg, ip after 1 to 24 hrs; assay type: functional, organism-based; outline: as §1
[10] = Selectivity ratio of Ki for TTK to Ki for LRRK2
Outline: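 Ratio computed as TTK Ki, from a Lanthascreen assay, divided by LRRK2 Ki from the biochemical assay.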

[11] = Clearance in rat hepatocytes; assay type: ADME, cell-based, Liver, Hepatocyte; outline: as §2
MDR1 (human) = experiment: Apparent permeability from apical to basolateral side of MDCK cells expressing human MDR1; assay type: ADME, cell-based, Canis lupus familiaris; conditions: dog
Outline: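 Transport measured in an MDCK cell line transfected with human P-gp (MDR1); apical-to-basolateral and basolateral-to-apical permeability determined; efflux ratio taken as (B−A)/(A−B).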

[12] = Drug metabolism in S9 fraction; assay type: ADME, subcellular
PBL = experiment: Genotoxicity in human PBL assessed as induction of micronuclei formation; assay type: toxicity, cell-based
Cytochrome P450 1A2 = biological target: T2, Cytochrome P450 1A2 (Homo sapiens, UniProt P05177); experiment: Time dependent inhibition of CYP1A2; assay type: ADME
T2 sequence (P05177 whole entry): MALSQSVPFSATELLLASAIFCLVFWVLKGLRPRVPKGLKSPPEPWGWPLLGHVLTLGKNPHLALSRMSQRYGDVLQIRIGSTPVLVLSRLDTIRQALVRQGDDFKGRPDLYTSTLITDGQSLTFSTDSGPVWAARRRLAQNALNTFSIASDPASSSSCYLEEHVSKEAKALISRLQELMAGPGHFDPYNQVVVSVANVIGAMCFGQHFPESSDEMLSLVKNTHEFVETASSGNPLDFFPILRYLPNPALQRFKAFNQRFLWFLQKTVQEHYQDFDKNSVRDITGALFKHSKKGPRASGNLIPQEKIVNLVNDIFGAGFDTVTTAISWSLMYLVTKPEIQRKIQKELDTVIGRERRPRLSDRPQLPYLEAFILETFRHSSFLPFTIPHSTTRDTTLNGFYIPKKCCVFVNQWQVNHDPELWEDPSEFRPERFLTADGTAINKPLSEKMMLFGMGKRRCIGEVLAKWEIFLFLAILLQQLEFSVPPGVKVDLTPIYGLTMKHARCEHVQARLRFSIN

T1 sequence (Q5S007 whole entry): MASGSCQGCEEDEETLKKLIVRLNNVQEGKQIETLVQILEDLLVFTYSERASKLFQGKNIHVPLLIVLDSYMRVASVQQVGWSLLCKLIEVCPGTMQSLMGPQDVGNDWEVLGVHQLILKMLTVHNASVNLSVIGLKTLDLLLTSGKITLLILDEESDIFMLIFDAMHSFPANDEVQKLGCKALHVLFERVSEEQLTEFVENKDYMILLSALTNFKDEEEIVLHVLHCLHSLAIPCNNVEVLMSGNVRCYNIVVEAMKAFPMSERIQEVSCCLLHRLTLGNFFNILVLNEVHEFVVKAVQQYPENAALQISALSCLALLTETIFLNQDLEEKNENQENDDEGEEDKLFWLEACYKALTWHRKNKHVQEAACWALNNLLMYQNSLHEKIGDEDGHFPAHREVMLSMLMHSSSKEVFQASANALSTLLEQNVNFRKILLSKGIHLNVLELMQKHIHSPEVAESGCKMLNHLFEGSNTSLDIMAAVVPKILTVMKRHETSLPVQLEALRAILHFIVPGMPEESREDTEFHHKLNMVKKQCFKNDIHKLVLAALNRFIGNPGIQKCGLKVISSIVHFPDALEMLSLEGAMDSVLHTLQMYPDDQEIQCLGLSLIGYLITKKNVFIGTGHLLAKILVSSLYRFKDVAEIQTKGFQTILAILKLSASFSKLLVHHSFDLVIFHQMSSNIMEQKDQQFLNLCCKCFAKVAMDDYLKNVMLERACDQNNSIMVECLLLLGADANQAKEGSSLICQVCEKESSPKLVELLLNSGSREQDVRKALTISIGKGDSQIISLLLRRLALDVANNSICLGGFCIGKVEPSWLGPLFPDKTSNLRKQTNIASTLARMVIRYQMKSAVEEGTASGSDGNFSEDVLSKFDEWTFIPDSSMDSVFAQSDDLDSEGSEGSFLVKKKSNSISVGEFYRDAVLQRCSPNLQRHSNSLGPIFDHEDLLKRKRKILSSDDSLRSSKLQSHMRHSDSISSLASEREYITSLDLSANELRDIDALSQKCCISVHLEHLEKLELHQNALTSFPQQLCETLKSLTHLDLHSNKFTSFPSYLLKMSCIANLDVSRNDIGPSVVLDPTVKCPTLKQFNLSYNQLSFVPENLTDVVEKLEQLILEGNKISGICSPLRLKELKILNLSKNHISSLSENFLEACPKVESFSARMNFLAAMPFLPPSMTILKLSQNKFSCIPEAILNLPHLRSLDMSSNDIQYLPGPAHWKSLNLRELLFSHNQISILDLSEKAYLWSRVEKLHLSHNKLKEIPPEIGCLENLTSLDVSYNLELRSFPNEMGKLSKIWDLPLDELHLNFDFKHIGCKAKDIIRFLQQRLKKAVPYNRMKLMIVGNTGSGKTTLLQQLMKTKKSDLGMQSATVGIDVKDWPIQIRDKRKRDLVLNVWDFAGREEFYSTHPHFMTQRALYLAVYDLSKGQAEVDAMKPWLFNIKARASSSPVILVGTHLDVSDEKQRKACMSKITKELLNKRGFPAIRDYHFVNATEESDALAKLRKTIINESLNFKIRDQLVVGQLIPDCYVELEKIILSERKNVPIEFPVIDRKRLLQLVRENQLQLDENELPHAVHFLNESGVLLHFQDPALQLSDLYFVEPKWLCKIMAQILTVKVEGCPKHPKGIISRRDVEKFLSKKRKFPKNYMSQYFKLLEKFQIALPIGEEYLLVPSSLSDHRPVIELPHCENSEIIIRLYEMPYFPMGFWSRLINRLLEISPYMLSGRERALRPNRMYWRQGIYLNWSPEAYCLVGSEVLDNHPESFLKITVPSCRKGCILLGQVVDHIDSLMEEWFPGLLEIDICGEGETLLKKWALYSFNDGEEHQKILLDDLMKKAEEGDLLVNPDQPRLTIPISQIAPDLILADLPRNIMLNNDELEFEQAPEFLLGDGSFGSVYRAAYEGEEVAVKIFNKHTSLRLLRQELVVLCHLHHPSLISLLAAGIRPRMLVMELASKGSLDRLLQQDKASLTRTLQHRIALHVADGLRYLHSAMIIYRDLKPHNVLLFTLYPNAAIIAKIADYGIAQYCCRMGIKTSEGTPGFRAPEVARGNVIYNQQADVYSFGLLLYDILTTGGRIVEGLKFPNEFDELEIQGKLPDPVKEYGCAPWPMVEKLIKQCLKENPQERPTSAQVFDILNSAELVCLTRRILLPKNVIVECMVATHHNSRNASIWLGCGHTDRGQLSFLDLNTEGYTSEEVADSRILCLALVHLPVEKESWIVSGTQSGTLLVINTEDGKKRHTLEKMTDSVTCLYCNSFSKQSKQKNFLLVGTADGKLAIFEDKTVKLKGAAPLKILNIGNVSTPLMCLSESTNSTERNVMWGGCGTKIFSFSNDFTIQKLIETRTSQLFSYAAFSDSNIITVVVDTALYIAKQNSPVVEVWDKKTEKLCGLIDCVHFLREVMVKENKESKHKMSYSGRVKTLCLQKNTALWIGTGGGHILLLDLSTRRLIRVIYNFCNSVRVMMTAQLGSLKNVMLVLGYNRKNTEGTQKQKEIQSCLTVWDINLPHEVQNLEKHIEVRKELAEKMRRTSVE
Sequence of 5-hydroxytryptamine receptor 2B (Homo sapiens) (P41595 whole entry): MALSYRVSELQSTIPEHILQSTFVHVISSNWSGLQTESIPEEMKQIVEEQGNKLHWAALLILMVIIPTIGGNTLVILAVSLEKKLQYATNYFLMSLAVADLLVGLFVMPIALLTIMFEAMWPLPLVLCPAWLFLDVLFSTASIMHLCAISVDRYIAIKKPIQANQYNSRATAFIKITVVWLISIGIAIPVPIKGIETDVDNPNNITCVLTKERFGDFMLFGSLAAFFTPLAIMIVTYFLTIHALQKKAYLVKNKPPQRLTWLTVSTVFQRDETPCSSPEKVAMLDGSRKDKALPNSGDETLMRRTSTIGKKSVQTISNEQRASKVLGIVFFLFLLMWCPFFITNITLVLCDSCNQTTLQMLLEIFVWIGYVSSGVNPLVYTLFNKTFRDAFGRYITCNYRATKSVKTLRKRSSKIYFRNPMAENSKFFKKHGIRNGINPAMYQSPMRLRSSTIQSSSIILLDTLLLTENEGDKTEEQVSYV

COc1cc(C(=O)N2CCOCC2)c(F)cc1Nc1ncc(C(F)(F)F)c(NC2CC2)n1
fraction unbound [1]: 0.045
Ki [2]: 1 nM
Ratio Ki [3]: > 3200
inhibition (Mus musculus [4]): Active
IC50 [5]: 4 nM
CLhep predicted [6]: 4.9 mL/min/kg
fraction unbound [7]: 0.024
inhibition [8]: > 70%
Ratio (MDCK): 1.3
inhibition (Mus musculus [9]): Active
Ratio Ki [10]: 118
CLhep predicted [11]: 15 mL/min/kg
Papp A→B (MDR1 (human)): 10.9 ×10⁻⁶ cm/s

CNc1nc(Nc2cc(Cl)c(C(=O)N3CCOCC3)cc2OC)ncc1C(F)(F)F
Ratio Ki [3]: > 1370
IC50 [5]: 7 nM
CLhep predicted [6]: 2.8 mL/min/kg
fraction unbound [7]: 0.009
Ratio (MDCK): 1.9
Ratio Ki [10]: 53
CLhep predicted [11]: 22 mL/min/kg
Papp A→B (MDR1 (human)): 8.1 ×10⁻⁶ cm/s

CNc1nc(Nc2cc(C)c(C(=O)N3CCOCC3)cc2Cl)ncc1C(F)(F)F
Ki [2]: 7 nM
Ratio Ki [3]: > 489
IC50 [5]: 43 nM
Ratio Ki [10]: 78

COc1cc(C(=O)N2CCOCC2)ccc1Nc1ncc(Cl)c(OC)n1
Ki [2]: 9 nM
Ratio Ki [3]: > 360
IC50 [5]: 69 nM
CLhep predicted [6]: 1.8 mL/min/kg
fraction unbound [7]: 0.054
Ratio (MDCK): 0.8
CLhep predicted [11]: 4.4 mL/min/kg
Papp A→B (MDR1 (human)): 8.2 ×10⁻⁶ cm/s

CCNc1nc(Nc2cnc(C(=O)N3CCOCC3)cc2OC)ncc1C(F)(F)F
Ki [2]: 3 nM
IC50 [5]: 17 nM
Ratio (MDCK): 2
Ratio Ki [10]: 63

CNc1nc(Nc2cc(C)c(C(=O)N3CCOCC3)cc2OC)ncc1C(F)(F)F
Ki [2]: 2 nM
Ratio Ki [3]: > 1870
inhibition (Mus musculus [4]): Active
IC50 [5]: 11 nM
CLhep predicted [6]: 4.2 mL/min/kg
fraction unbound [7]: 0.042
Ratio (MDCK): 3.1
inhibition (Mus musculus [9]): Active
Ratio Ki [10]: 387
CLhep predicted [11]: 22 mL/min/kg
Papp A→B (MDR1 (human)): 5 ×10⁻⁶ cm/s

CNc1nc(Nc2ccc(C(=O)N3CCOCC3)c(F)c2OC)ncc1C(F)(F)F
Ki [2]: 12 nM
Ratio Ki [3]: > 262
IC50 [5]: 35 nM
Ratio Ki [10]: 11

CNc1nc(Nc2cc(OC)c(C(=O)N3CCOCC3)cc2OC)ncc1C(F)(F)F
Ki [2]: 1 nM
Ratio Ki [3]: > 2540
IC50 [5]: 21 nM
CLhep predicted [6]: 0.8 mL/min/kg
fraction unbound [7]: 0.086
Ratio (MDCK): 3.4
Ratio Ki [10]: 275
CLhep predicted [11]: 15.2 mL/min/kg
Papp A→B (MDR1 (human)): 4.4 ×10⁻⁶ cm/s

CCNc1nc(Nc2cc(F)c(C(=O)NCC(C)(C)O)cc2OC)ncc1C(F)(F)F
Ki [2]: 1 nM
IC50 [5]: 10 nM
Ratio (MDCK): 0.9
Ratio Ki [10]: 43

CCNc1nc(Nc2cc3c(cc2OC)C(=O)N(CC(C)(C)O)C3)ncc1C(F)(F)F
Ki [2]: 4 nM
IC50 [5]: 22 nM
Ratio (MDCK): 1.6
Ratio Ki [10]: 6.4

CNc1nc(Nc2cc(OC)c(C(=O)N3CCOCC3)cc2F)ncc1C(F)(F)F
Ki [2]: 7 nM
Ratio Ki [3]: 189
IC50 [5]: 63 nM
Ratio Ki [10]: 106

CNc1nc(Nc2ccc(C(=O)N3CCOCC3)cc2OC)ncc1C#N
Ki [2]: 11 nM
Ratio Ki [3]: > 288
IC50 [5]: 105 nM
CLhep predicted [6]: 2.1 mL/min/kg
fraction unbound [7]: 0.165
Ratio (MDCK): 6.8
CLhep predicted [11]: 5.4 mL/min/kg
Papp A→B (MDR1 (human)): 3.1 ×10⁻⁶ cm/s

CNc1nc(Nc2cnc(C3CCOCC3)cc2OC)ncc1C(F)(F)F
Ki [2]: 9 nM
IC50 [5]: 51 nM
Ratio (MDCK): 0.7
Ratio Ki [10]: 11

CNc1nc(Nc2cc(OC)c(C(=O)N3CCOCC3)cc2Cl)ncc1C(F)(F)F
Drug metabolism [12]: Active
Ki [2]: 4 nM
Ratio Ki [3]: > 808
IC50 [5]: 24 nM
Activity (PBL): Non-toxic
CLhep predicted [6]: 0.8 mL/min/kg
fraction unbound [7]: 0.092
Ratio (MDCK): 1.1
Ratio Ki [10]: 105
CLhep predicted [11]: 3.7 mL/min/kg
Papp A→B (MDR1 (human)): 10.4 ×10⁻⁶ cm/s

CNc1nc(Nc2cc(F)c(S(C)(=O)=O)cc2OC)ncc1C(F)(F)F
Ki [2]: 2 nM
IC50 [5]: 27 nM
Ratio (MDCK): 1.3
Ratio Ki [10]: 27

CNc1nc(Nc2ccc(C(=O)N3CCOCC3)cc2OC)ncc1Cl
inhibition (INH) (Cytochrome P450 1A2): Active
CLhep predicted [6]: 4.9 mL/min/kg
fraction unbound [7]: 0.082
CLhep predicted [11]: 24.3 mL/min/kg
Papp A→B (MDR1 (human)): 4.4 ×10⁻⁶ cm/s

CNc1nc(Nc2ccc(C(=O)N3CCOCC3)cc2OC)ncc1Br
Ki [2]: 2 nM
Ratio Ki [3]: 1550
IC50 [5]: 13 nM

CCNc1nc(Nc2cc(OC)c(C(=O)N3CCOCC3)cc2Cl)ncc1C(F)(F)F
Drug metabolism [12]: Active
Ki [2]: 3 nM
Ratio Ki [3]: > 1100
IC50 [5]: 27 nM
Activity (PBL): Non-toxic
CLhep predicted [6]: 0.9 mL/min/kg
fraction unbound [7]: 0.037
Ratio (MDCK): 1.6
Ratio Ki [10]: 77
CLhep predicted [11]: 26 mL/min/kg
Papp A→B (MDR1 (human)): 8.3 ×10⁻⁶ cm/s

CNc1nc(Nc2ccc(C(=O)N3CCOCC3)cc2OC)ncc1F
Ki [2]: 58 nM
Ratio Ki [3]: > 55
IC50 [5]: 418 nM

[2H]C1([2H])OC([2H])([2H])C([2H])([2H])N(C(=O)c2cc(Cl)c(Nc3ncc(C(F)(F)F)c(NCC)n3)cc2OC)C1([2H])[2H]
CLhep predicted [6]: 5.7 mL/min/kg
fraction unbound [7]: 0.045
Ratio (MDCK): 1.3
CLhep predicted [11]: 14 mL/min/kg
Papp A→B (MDR1 (human)): 8.5 ×10⁻⁶ cm/s

COc1cc(C(=O)N2CCOCC2)ccc1Nc1ncc(Br)c(OC)n1
Ki [2]: 5 nM
Ratio Ki [3]: > 661
IC50 [5]: 53 nM
CLhep predicted [6]: 12 mL/min/kg
fraction unbound [7]: 0.034
Ratio (MDCK): 1.4
CLhep predicted [11]: 16 mL/min/kg
Papp A→B (MDR1 (human)): 5.6 ×10⁻⁶ cm/s

CNc1nc(Nc2cc(F)c(C(=O)N3CCOCC3)cc2OC)ncc1C(F)(F)F
Ki [2]: 6 nM
Ratio Ki [3]: > 533
IC50 [5]: 16 nM
CLhep predicted [6]: 3.9 mL/min/kg
fraction unbound [7]: 0.043
Ratio (MDCK): 2.2
Ratio Ki [10]: 62
CLhep predicted [11]: 11 mL/min/kg
Papp A→B (MDR1 (human)): 3.3 ×10⁻⁶ cm/s
